Measurements published in PubChem BioAssay AID588704 (Broad Institute, 2011).
Activity calls are given as the source filed them.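 How the source made its calls: active means strong luminescence drop, meaning toxicity to breast epithelial cells with E-cadherin silenced, a stem-like cancer model; inactive means the rest.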

How the values were obtained:
[1] = test system: HMLE_shECad viability, CellTiter-Glo luminescence, 72 h; assay: cytotoxicity toward E-cadherin-knockdown HMLE CSC-like cells – cell-based, CellTiter-Glo luminescence, dry powder, dose response (AID 588704)
Outline: (§1)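 Doses: 0.010–32 µM final / System: EMT-induced HMLE_shECad cancer stem cell-like cells / Input: 1000 cells per well at seeding / Measured by: luminescent ATP assay (CellTiter-Glo) / Buffer or medium: serum-free screening medium for plating / Control set: DMSO-only wells / Repeats: duplicate / Timing: 72 h compound exposure, dosing at 24 h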

[2] = as above; settings: HMLE_shECad viability, CellTiter-Glo luminescence, 72 h
Outline: as §1

| Compound | AC50 [1] [µM] | outcome [2] |
| --- | --- | --- |
| CC(C)(C)c1ccc2c(c1)OC(C(=O)N/N=C/c1ccc[nH]1)CO2 (configuration not stated) | 3.48 |  |
| Cc1cc(Cl)ccc1OCC(=O)N/N=C/c1ccc[nH]1 | 4.58 |  |
| O=C(COc1c(Cl)cc(Cl)cc1Cl)N/N=C/c1ccc[nH]1 | 0.47 |  |
| O=C(N/N=C/c1ccc[nH]1)c1cc2ccccc2o1 | 2.46 |  |
| O=C(COc1ccc(Cl)cc1Cl)N/N=C/c1cnc[nH]1 |  | inactive |
| O=C(COc1cc(Cl)ccc1Cl)N/N=C/c1ccc[nH]1 | 0.93 |  |
| O=C(COc1ccc(Cl)cc1Cl)N/N=C/c1ccc[nH]1 | 3.39 |  |
